Each block holds one molecule with its values, some of them ahead of it. The source made the active and inactive calls. The calls are words filed in the database; no cut-off is given here.
Columns and labels:
MCF7 [1] = experiment: Antiproliferative activity against human MCF7 cells incubated for 48 hrs by sulforhodamine B assay; format: functional, cell-based; conditions: MCF7, 48 h
Summary of the method: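 MCF-7 cells (1 × 10⁵ cells/mL) attached 24 h in MEM with 10% FBS, 37 °C, 5% CO2. Exposed to serial dilutions, DMSO final <0.1%, for 48 h. TCA (50%) fixation, sulforhodamine B staining, IC50 determined. Three independent sets.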

HeLa = experiment: Antiproliferative activity against human HeLa cells incubated for 24 hrs by sulforhodamine B assay; format: functional, cell-based
Summary of the method: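 HeLa cells (1 × 10⁵ cells/mL) attached 24 h in MEM with 10% FBS, 37 °C, 5% CO2. Then treated with serial dilutions, DMSO final <0.1%, for 24 h. Fixed with 50% TCA, sulforhodamine B read-out, IC50 derived. Three independent experiments.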

MDA-MB-231 [2] = experiment: Antiproliferative activity against human MDA-MB-231 cells incubated for 24 hrs by sulforhodamine B assay; format: functional, cell-based; conditions: MDA-MB-231, 24 h
Summary of the method: (§1)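 Cells grown in DMEM with 2.2 g/L sodium bicarbonate, 10% FBS and antibiotic–antimycotic at 37 °C under 5% CO2. Compounds were dissolved in DMSO and diluted in medium (final DMSO <0.1%). Cells were exposed to a concentration series for 24 h, fixed with 50% TCA and stained with sulforhodamine B. IC50 was derived from three independent experiments.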

MCF7 [3] = experiment: Induction of cell cycle arrest in human MCF7 cells assessed as accumulation at S phase at 5 nM incubated for 24 hrs by propidium iodide staining based flow cytometry (reference value: 35%); format: functional
MCF7 [4] = experiment: Induction of cell cycle arrest in human MCF7 cells assessed as accumulation at G2/M phase at 50 nM incubated for 24 hrs by propidium iodide staining based flow cytometry (reference value: 16%); format: functional
EMT6 = experiment: Antiproliferative activity against drug resistant mouse EMT6/AR1 cells incubated for 24 hrs by sulforhodamine B assay; format: functional, cell-based; conditions: EMT6, 24 h; summary of the method: as §1
MCF7 [5] = experiment: Induction of cell cycle arrest in human MCF7 cells assessed as accumulation at G1 phase at 10 nM incubated for 24 hrs by propidium iodide staining based flow cytometry (reference value: 49%); format: functional
MCF7 [6] = experiment: Induction of cell cycle arrest in human MCF7 cells assessed as accumulation at G2/M phase at 5 nM incubated for 24 hrs by propidium iodide staining based flow cytometry (reference value: 16%); format: functional
MDA-MB-231 [7] = experiment: Inhibition of cell migration of human MDA-MB-231 cells at 150 nM by wound closure assay; format: functional
Summary of the method: (§2)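 MDA-MB-231 cells grown to 90% confluency in 35 mm dishes and scratched with a microtip. Incubated without or with compound. Wound closure imaged at 0, 4 and 18 h and expressed as percent closure.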

MCF7 [8] = experiment: Induction of cell cycle arrest in human MCF7 cells assessed as accumulation at S phase at 50 nM incubated for 24 hrs by propidium iodide staining based flow cytometry (reference value: 35%); format: functional
MCF7 [9] = experiment: Induction of cell cycle arrest in human MCF7 cells assessed as accumulation at S phase at 10 nM incubated for 24 hrs by propidium iodide staining based flow cytometry (reference value: 35%); format: functional
MCF7 [10] = experiment: Induction of cell cycle arrest in human MCF7 cells assessed as accumulation at G1 phase at 5 nM incubated for 24 hrs by propidium iodide staining based flow cytometry (reference value: 49%); format: functional
MCF7 [11] = experiment: Induction of cell cycle arrest in human MCF7 cells assessed as accumulation at G2/M phase at 10 nM incubated for 24 hrs by propidium iodide staining based flow cytometry (reference value: 16%); format: functional
MCF7 [12] = experiment: Induction of cell cycle arrest in human MCF7 cells assessed as accumulation at G1 phase at 50 nM incubated for 24 hrs by propidium iodide staining based flow cytometry (reference value: 49%); format: functional
[13] = Inhibition of goat brain tubulin assembly incubated for 10 mins by spectrophotometry; parameters: species or system Ovis aries
Summary of the method: (§3)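 Goat brain tubulin (12 μM; glutamate-purified, >97% pure) held 10 min on ice with compound in 25 mM PIPES, 1 mM EGTA, 3 mM MgCl2, 1 M glutamate. Then 1 mM GTP added. Assembly followed at 350 nm, 37 °C, for 20 min. Three independent experiments.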

[14] = Binding affinity to goat brain tubulin assessed as reduction in binding of 5-(Quinolin-3-yl)-4-(3,4,5-trimethoxyphenyl)-1H-imidazol-2-amine to tubulin incubated for 15 mins by fluorescence based assay; parameters: species or system Ovis aries
Summary of the method: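 Goat brain tubulin (3 μM) was preincubated with competitor (1–20 μM) in 25 mM PIPES, pH 6.8, for 15 min at 25 °C. The 2-aminoimidazole probe (6 μM) was then added for 15 min at 25 °C. Emission was recorded at 420–520 nm with excitation at 350 nm. Ki was calculated as EC50/(1 + L/Kd). Three sets were run.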

MDA-MB-231 [15] = experiment: Inhibition of cell migration of human MDA-MB-231 cells at 50 nM by wound closure assay; format: functional; summary of the method: as §2
Huh-7 = experiment: Antiproliferative activity against human HuH7 cells incubated for 24 hrs by sulforhodamine B assay; format: functional, cell-based; conditions: Huh-7, 24 h; summary of the method: as §1
Ovis aries = organism: Ovis aries; experiment: Inhibition of goat brain tubulin assembly at 20 uM incubated for 10 mins by spectrophotometry; summary of the method: as §3

SMILES: COc1ccc(-c2[nH]c(N)nc2-c2cc(OC)c(OC)c(OC)c2)cc1O
IC50 (MCF7 [1]): 0.22 µM
IC50 (HeLa): 0.39 µM

SMILES: COc1cccc(-c2[nH]c(N)nc2-c2cc(OC)c(OC)c(OC)c2)c1
IC50 (MCF7 [1]): 18 µM
IC50 (HeLa): 14 µM

SMILES: COc1cc(-c2nc(N)[nH]c2-c2ccc3[nH]ccc3c2)cc(OC)c1OC
IC50 (MCF7 [1]): 8 µM
IC50 (HeLa): 3 µM

SMILES: COc1ccc(/C=C\c2cc(OC)c(OC)c(OC)c2)cc1O [COMBRETASTATIN A4]
IC50 (MDA-MB-231 [2]): 331 nM
Activity (MCF7 [3]): 23%
Activity (MCF7 [4]): 63%
IC50 (EMT6): 495 nM
IC50 (MCF7 [1]): 0.018 µM
Activity (MCF7 [5]): 41%
Activity (MCF7 [6]): 26%
inhibition at 0.15 µM (MDA-MB-231 [7]): 52%
Activity (MCF7 [8]): 23%
Activity (MCF7 [9]): 16%
Activity (MCF7 [10]): 51%
IC50 (HeLa): 0.025 µM
Activity (MCF7 [11]): 43%
Activity (MCF7 [12]): 14%
IC50 [13]: 1700 nM
Kd [14]: 680 nM
inhibition at 0.05 µM (MDA-MB-231 [15]): 8%
IC50 (Huh-7): 430 nM

SMILES: Nc1nc(-c2ccccc2)c(-c2ccccc2)[nH]1
IC50 (MCF7 [1]): 0.187 µM
inhibition (Ovis aries): inactive
IC50 (HeLa): 0.197 µM

Further lines, results first:

IC50 (MCF7 [1]): 53 µM
IC50 (HeLa): 18 µM
SMILES: COc1cc(-c2nc(N)[nH]c2-c2cccc(O)c2)cc(OC)c1OC

IC50 (MCF7 [1]): 27 µM
IC50 (HeLa): 34 µM
SMILES: COc1cc(-c2nc(N)[nH]c2-c2ccccc2)cc(OC)c1OC

IC50 (MCF7 [1]): 13 µM
IC50 (HeLa): 4 µM
SMILES: COc1cc(-c2nc(N)[nH]c2-c2cccnc2)cc(OC)c1OC
